Compounds with a hit are over-represented: about 2.8% of the library has one in this group of screens.
E-sel inducer = induces E-selectin expression in human endothelial cells | P16581 | HUVEC E-selectin immunofluorescence imaging; normalized: neutral wells 0, TNF-alpha wells 100 | activation, % at 7.58 µM | 0.37% of 260,000 active;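 active = mean E-selectin-positive cell signal at least 10% of the positive control, reached in at least 60% of replicates, without over 20% cell loss; inconclusive = no rule given, readout overlaps actives, possibly toxicity-flagged; inactive = the rest, including those meeting only one limit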
Target sequence (P16581 whole entry, looked up): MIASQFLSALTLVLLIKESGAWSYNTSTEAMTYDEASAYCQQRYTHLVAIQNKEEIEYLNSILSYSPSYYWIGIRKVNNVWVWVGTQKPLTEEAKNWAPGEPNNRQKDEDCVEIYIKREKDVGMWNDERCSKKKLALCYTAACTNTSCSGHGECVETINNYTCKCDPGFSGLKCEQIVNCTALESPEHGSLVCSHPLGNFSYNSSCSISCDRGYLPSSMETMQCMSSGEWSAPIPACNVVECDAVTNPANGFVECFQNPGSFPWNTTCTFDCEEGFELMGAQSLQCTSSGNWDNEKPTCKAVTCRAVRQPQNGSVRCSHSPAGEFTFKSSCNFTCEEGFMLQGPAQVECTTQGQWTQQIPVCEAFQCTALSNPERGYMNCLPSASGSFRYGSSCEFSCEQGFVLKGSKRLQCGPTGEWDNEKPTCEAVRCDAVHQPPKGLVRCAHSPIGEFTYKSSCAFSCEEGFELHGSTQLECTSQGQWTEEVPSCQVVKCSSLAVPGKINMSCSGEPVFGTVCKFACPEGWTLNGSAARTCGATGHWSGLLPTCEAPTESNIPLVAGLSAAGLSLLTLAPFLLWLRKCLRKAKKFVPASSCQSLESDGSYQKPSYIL
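Material: HUVEC primary endothelial cells; Amount: 3,000 cells per well; Dosing: single concentration; Medium: EGM-2 growth medium on 0.1% gelatin-coated wells; Read-out basis: percent E-selectin-positive cells; Signal: immunofluorescence imaging; Control set: TNF-alpha, DMSO.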
DENV2 CPE rescue = inhibitors of DENV2 cytopathic effect; CPE inhibition, % at 9.99 µM; DENV2-infected cells, cytopathic effect rescue, plate reader; 1.7% of 350,000 active; in the data active = CPE inhibition above about 20%, passing the limit was not always enough; inconclusive = no clear call, values can overlap the other calls; tested in BHK-21 cells;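 note: 0% = median of neutral control wells and 100% = median of positive control wells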
SIRT5 inh = inhibitors of human sirtuin-5 desuccinylase. Purified SirT5, succinyl-peptide AMC, trypsin-coupled fluorescence. 1.1% of 330,000 active. inhibition, % at 15 µM. Q9NXA8; in the data active = inhibition above about 15%; inconclusive = no clear call, values can overlap the other calls
* marks the source's active call; other numbers are inactive results; ? = inconclusive; · = no result shown.

SMILES	E-sel inducer	DENV2 CPE rescue	SIRT5 inh
COc1ccc(S(=O)(=O)Nc2ccc3c(c2)C(=O)N([C@@H](C)CO)C[C@H](C)[C@@H](CN(C)S(=O)(=O)c2ccccc2)OCCCC[C@H](C)O3)cc1	0	-8	14
COC(=O)C1=C(C)N(Cc2ccc(F)cc2)C(=S)NC1c1cccc(F)c1 (centres undefined)	0	6	1
O=C(Nc1cccc(F)c1)N1C[C@H]2[C@@H](c3ccccc31)[C@@H](CO)N2C(=O)c1ccccn1	1	7	0
C[C@H]1CN([C@@H](C)CO)C(=O)c2cc(NC(=O)C3CCCCC3)ccc2O[C@@H]1CN(C)Cc1ccc(Oc2ccccc2)cc1	0	·	·
O=C(NC1CC1)c1cccc(NC(=O)c2cc(S(=O)(=O)N3CCOCC3)ccc2Cl)c1	·	94*	-3
Cc1ccccc1OCC(O)Cn1c(Br)nc2c1c(=O)n(C)c(=O)n2C (centres undefined)	51*	3	-2
C[C@H](O)C#Cc1ccc2c(c1)O[C@@H](CN(C)CC1CCCC1)[C@H](C)CN([C@H](C)CO)S2(=O)=O	0	-11	2
CCCC#Cc1ccc2c(c1)O[C@@H](CN(C)CCC)[C@@H](C)CN([C@@H](C)CO)S2(=O)=O	85*	1	1
COCCNC(=O)CCCn1c(=O)c2cc(OC)c(OC)cc2n(CC(=O)c2cccc(OC)c2)c1=O	0	3	19*
O=C(Cc1ccc([N+](=O)[O-])cc1)c1ccc(O)cc1O	0	-10	-5
COc1ccc(S(=O)(=O)Nc2ccc3c(c2)C(=O)N([C@H](C)CO)C[C@@H](C)[C@H](CN(C)Cc2ccc(C(=O)Nc4ccccc4N)cc2)O3)cc1	0	-2	·
C[C@@H]1CN([C@@H](C)CO)C(=O)Cc2cc(NS(=O)(=O)c3ccc(Cl)cc3)ccc2O[C@H]1CN(C)C(=O)Nc1ccc2c(c1)OCO2	0	·	·
C[C@H](CO)N1C[C@H](C)[C@@H](CN(C)Cc2ccncc2)Oc2ccc(NC(=O)CCC(F)(F)F)cc2C1=O	·	4	-3
COc1ccc(C(=O)NCC(=O)OCc2ccc(F)cc2)cc1	·	2	14
CS(=O)(=O)N(Cc1ccco1)Cc1ccccc1Cl	·	·	0
O=C(C[C@H]1C[C@@H]2c3cc(NC(=O)c4cccnc4)ccc3O[C@@H]2[C@@H](CO)O1)NCCN1CCCCC1	0	-1	0
C[C@H](CO)N1C[C@H](C)[C@@H](CN(C)S(=O)(=O)c2cn(C)cn2)Oc2ccc(NC(=O)Cc3cn(C)c4ccccc34)cc2C1=O	·	0	2
C[C@]12c3[nH]c4ccc(Cl)cc4c3CCN1C(=O)[C@@H](CC(=O)NCc1cccc(C(F)(F)F)c1)C[C@@H]2C(=O)N1CCOCC1	-1	-8	40*
CCCCNC(=O)CN(Cc1ccco1)S(=O)(=O)c1ccc(C(C)=O)cc1	·	-3	-6
COc1ccc(NC(=O)c2ccc(NC(=O)c3cccs3)cc2)cc1	·	-3	-3
COc1ccc([Si](C)(C)[C@H]2[C@H](CCn3cc([C@H](O)c4ccccc4)nn3)O[C@@]3(C(=O)N(Cc4cccc(N5CCC5=O)c4)c4ccccc43)[C@@H]2C)cc1	·	-11	5
CC(=O)OCO/N=[N+](\[O-])N1CCCC1	·	24*	0
O=C(Cc1ccccc1)N1C[C@@H]2[C@H](c3ccccc31)[C@H](CO)N2C(=O)C1CCCC1	0	·	-1
CN(C)c1ccc(CNc2nc3ccccc3n2C)cc1	1	-5	·
C[C@@H]1CN([C@H](C)CO)C(=O)c2cc(NC(=O)Nc3ccc4c(c3)OCO4)ccc2O[C@@H]1CN(C)Cc1ccc(-c2ccccc2)cc1	-7	-1	3
SMILES	E-sel inducer	DENV2 CPE rescue	SIRT5 inh
C[C@@H]1CN([C@@H](C)CO)C(=O)c2cccc(NS(C)(=O)=O)c2O[C@@H]1CN(C)Cc1ccc(Oc2ccccc2)cc1	-12	-2	7
CNC[C@@H]1Oc2ccc(NS(=O)(=O)c3ccc(Cl)cc3)cc2C(=O)N([C@@H](C)CO)C[C@@H]1C	·	8	-2
COc1cc(NC(=O)C/C(C)=N/NC(=O)C(=O)NC2CCCCC2)c(OC)cc1Cl	11	·	0
COc1cc(-c2cnc3c(NC=O)cc(-c4cccc(C(F)(F)F)c4)cn23)cc(OC)c1OC	0	13	·
COc1ccc(CN(C)C[C@H]2OCCCC[C@H](C)Oc3ccc(NC(=O)NC4CCCCC4)cc3C(=O)N([C@H](C)CO)C[C@@H]2C)cc1	0	1	-1
O=C1NC[C@@H](CCCCN2CCN(Cc3ccccc3)C(=O)C2=O)N(CCC2CCCCC2)C1=O	·	21*	1
C[C@@H]1CN([C@H](C)CO)C(=O)c2cccc(NC(=O)Nc3ccc(C(F)(F)F)cc3)c2O[C@@H]1CN(C)C(=O)Nc1ccc(F)cc1	0	6	12
C[C@@H]1CN([C@@H](C)CO)S(=O)(=O)c2ccc(C#CCN(C)C)cc2O[C@H]1CN(C)Cc1ccccc1	0	24*	3
C[C@@H]1CN([C@@H](C)CO)C(=O)c2cccc(NC(=O)Nc3ccc4c(c3)OCO4)c2O[C@@H]1CN(C)C	·	24*	0
CCOc1ccc(S(=O)(=O)N2CCC(C(=O)NCc3cccnc3)CC2)cc1	41*	-10	6
CNC(=O)C[C@@H]1CC[C@H]2[C@H](COc3ccc(NC(=O)NC4CCCC4)cc3C(=O)N2C)O1	0	-10	-8
C[C@@H]1CN([C@H](C)CO)S(=O)(=O)c2ccc(C3=CCCCC3)cc2O[C@H]1CN(C)C(=O)Cc1ccncc1	1	-3	17*
CC(C)CNC(=O)C1Nc2ccccc2C2C=CCC12 (centres undefined)	·	63*	·
CCOc1ccccc1NC(=O)c1cnccn1	1	16	3
CO[C@H]1CN(C)C(=O)c2ccc(NC(=O)C3CC3)cc2OC[C@H](C)N(CC2CCOCC2)C[C@@H]1C	0	-13	0
COc1ccc(Br)c2oc(SC)cc(=O)c12	0	82*	·
CCC(=O)Nc1ccc2c(c1)C(=O)N(C)C[C@@H](OC)[C@@H](C)CN(Cc1ccccn1)[C@H](C)CO2	0	17	-2
COc1cc(F)cc(C2=CC(=O)C[C@H](c3ccc(F)cc3)C2)c1	0	26*	·
C[C@@H]1CN([C@H](C)CO)C(=O)c2cc(NS(=O)(=O)c3cn(C)cn3)ccc2O[C@@H]1CN(C)Cc1ccncc1	-4	1	6
COc1ccc(CCNC2CC(=O)N(N(C)C)C2=O)cc1OC (centres undefined)	·	-5	-2
CCC(=O)Nc1ccc2c(c1)OC[C@H](C)N(Cc1ccccc1OC)C[C@H](C)[C@@H](OC)CN(C)C2=O	0	9	3
O=C(O)c1cc(N/N=C/c2ccc(N3CCOCC3)s2)ccc1Cl	·	1	36*
C#CCNC(=O)C[C@@H]1C[C@@]2(C(=O)OC)CCCCC=C2N(Cc2cccc3ccccc23)C1=O	0	90*	1
C[C@H](CO)N1C[C@H](C)[C@H](CN(C)C)Oc2ccc(NS(=O)(=O)c3ccc(F)cc3)cc2C1=O	0	29*	-1

Screening results: PubChem, Broad Institute
